Reference: PubChem BioAssay AID504906 (The Scripps Research Institute Molecular Screening Center, 2011)

Biological target: Nuclear receptor ROR-alpha (Homo sapiens) (UniProt P35398)
Experiment: displacement of tritiated 25-hydroxycholesterol from RORa – biochemical, [3H]25-hydroxycholesterol, radioligand competition, GST-RORa LBD, orthogonal assay for RORA inverse agonist project, late-stage follow-up (AID 504906)
Conditions: [3H]25-hydroxycholesterol displacement, radioligand binding
Summary of the method: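 Material: purified GST-tagged human RORα ligand-binding domain, residues 304-556, E. coli-expressed / Reagent: 3 nM [3H]25-hydroxycholesterol / Technique: GF/B filter capture of bound radioligand / Evaluation: Ki via mixed-inhibition model regression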

Chain of Nuclear receptor ROR-alpha (Homo sapiens) (P35398 whole entry, looked up, the tested form may be a part): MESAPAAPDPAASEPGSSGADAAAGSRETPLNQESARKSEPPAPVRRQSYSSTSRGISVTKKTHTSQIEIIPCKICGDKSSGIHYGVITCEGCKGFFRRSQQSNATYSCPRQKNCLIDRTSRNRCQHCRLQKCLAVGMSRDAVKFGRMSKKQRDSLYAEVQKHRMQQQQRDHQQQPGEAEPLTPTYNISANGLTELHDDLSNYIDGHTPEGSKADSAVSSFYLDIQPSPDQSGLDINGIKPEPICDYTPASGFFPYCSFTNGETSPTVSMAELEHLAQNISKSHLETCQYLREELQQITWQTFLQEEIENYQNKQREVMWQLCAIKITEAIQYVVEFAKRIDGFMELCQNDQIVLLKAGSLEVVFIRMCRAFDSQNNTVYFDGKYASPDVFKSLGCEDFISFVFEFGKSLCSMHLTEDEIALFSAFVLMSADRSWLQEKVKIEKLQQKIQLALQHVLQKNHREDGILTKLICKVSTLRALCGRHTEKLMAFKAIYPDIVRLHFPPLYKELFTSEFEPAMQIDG

In the case of `O=S(=O)(Nc1ccc(C(O)(C(F)(F)F)C(F)(F)F)cc1)c1cccs1`, the Ki is reported as 220 nM.
